The source made the active and inactive calls. No cut-off for these calls is given here.

In series [1] the target is T1, Catechol O-methyltransferase (Homo sapiens, UniProt P21964).
T1 sequence (P21964 whole entry): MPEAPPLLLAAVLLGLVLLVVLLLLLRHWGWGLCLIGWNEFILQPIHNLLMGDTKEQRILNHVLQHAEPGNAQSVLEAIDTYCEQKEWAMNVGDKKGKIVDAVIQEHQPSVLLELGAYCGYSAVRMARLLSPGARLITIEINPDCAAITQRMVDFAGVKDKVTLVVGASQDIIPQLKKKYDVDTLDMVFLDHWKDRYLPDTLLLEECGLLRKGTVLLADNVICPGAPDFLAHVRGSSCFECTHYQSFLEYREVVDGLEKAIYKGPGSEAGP
Nature of the series: Substrate activity at COMT (unknown origin) assessed as N-(2-Fluoro-4,5-dimethoxyphenethyl)octanamide formation in presence of cofactor SAM at 180 mins by HPLC analysis. To be noted: 3 h. The series is classed as ADME. The method in brief:
(§1)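 COMT reaction for lipophilic substrates: Tris buffer pH 8.0 with MgCl2 and dithiothreitol, 10 µL Tween20, 300 nmol SAM, 300 nmol substrate (from 100 mM ethanol stock), 75 units COMT in 1% BSA, 37 °C for 2–4 h. Cooled on ice, centrifuged, CHCl3-extracted, residue in 1:1 MeCN/water analysed by HPLC against methylated references.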

The target of series [2] is Transient receptor potential cation channel subfamily V member 1 (Rattus norvegicus) (UniProt O35433). The series is described as follows: (§2) Activation of rat TRPV1 transfected in HEK293 cells assessed as increase in calcium influx in presence of capsaicin by FURA-2-AM dye based fluorescence assay. The note with it: filed as activator. Format: cell-based. In short, it runs like this: (§3)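 HEK293 transiently transfected with rat TRPV1, imaged 48 h later in HEPES-buffered extracellular solution (1.8 mM CaCl2) after 1 µM FURA-2AM loading. 340/380 nm excitation ratio at 510 nm, sampled at 0.5 Hz. Compound applied at several concentrations, then 10 µM capsaicin after washout to mark transfected cells. Peak minus baseline; each coverslip one experiment, n = 3–13; two-way ANOVA.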

Series [3] deals with Transient receptor potential cation channel subfamily V member 1 (Rattus norvegicus, UniProt O35433). The series is described as §2. Format: cell-based. The method in brief: as §3
For series [4], the target named is T2, Nuclear factor erythroid 2-related factor 2 (Homo sapiens) (UniProt Q16236).
T2 sequence (whole entry): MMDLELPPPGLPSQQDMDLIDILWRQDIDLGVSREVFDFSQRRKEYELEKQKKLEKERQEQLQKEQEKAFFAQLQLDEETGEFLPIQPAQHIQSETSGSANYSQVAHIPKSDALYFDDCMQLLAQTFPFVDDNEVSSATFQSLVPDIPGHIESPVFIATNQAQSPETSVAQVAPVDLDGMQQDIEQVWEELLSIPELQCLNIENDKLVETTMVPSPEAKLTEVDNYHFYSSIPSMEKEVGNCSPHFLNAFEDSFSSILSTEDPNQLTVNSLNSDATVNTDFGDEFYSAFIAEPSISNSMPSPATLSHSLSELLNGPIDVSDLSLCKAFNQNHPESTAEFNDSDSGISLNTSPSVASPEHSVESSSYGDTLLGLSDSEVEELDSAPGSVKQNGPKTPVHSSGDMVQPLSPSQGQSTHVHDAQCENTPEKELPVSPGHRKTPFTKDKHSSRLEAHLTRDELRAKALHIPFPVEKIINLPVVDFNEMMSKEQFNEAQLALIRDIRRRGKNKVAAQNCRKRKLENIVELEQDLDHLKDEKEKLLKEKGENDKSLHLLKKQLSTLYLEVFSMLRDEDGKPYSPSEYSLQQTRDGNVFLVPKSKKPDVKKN
Nature of the series: Activation of NRF2 in HUVEC assessed as induction of HO1 expression at higher concentration measured after overnight incubation by Western blot analysis. Format: tissue-based. The note with it: filed as activator. The method in brief: (§4)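 Primary HUVEC (from fresh umbilical cord, endothelial growth medium with 2% FBS, used at 80–90% confluence) treated with compound; VCAM-1 read-out under TNFα stimulation. Lysates in Triton/deoxycholate buffer; 15 µg protein resolved on 10% SDS-PAGE, semidry-blotted to PVDF, probed overnight at 4 °C for VCAM-1 or HO-1, visualized by ECL. Blots stripped and reprobed for β-actin as loading control.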
On the technique in general: Immunoblotting shows a protein as a band on a membrane.

The target in series [5] is T2, Nuclear factor erythroid 2-related factor 2 (Homo sapiens). Nature of the series: Activation of NRF2 in HUVEC assessed as induction of HO1 expression at lower concentration measured after overnight incubation by Western blot analysis. Format: tissue-based. In short, it runs like this: as §4
Series [6] can be described thus: Redox activity of compound assessed as quenching of luminescence by horseradish peroxidase coupled luminol assay. Format: physicochemical. In short, it runs like this: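 Peroxidase-luminol chemiluminescence: serial dilutions in water added to mix of 2.5 mM luminol, 0.9 mM p-coumaric acid and H2O2, with HRP; quenching read immediately on a plate reader. Expressed relative to compound-free control; at least three independent measurements per concentration; EC50 from concentration–response; ANOVA with LSD post-hoc.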

Series [7] relates to HUVEC. The series is described as follows: Antiinflammatory activity in HUVEC assessed as inhibition of TNFalpha-stimulated VCAM1 expression at higher concentration measured after overnight incubation by Western blot analysis. The series is classed as functional, cell-based. To be noted: Homo sapiens. In short, it runs like this: as §4
Series [8] deals with HUVEC. The series is described as follows: Protection against cold inflicted injury in HUVEC assessed as 25 to 100 uM pretreated for 2 hrs followed by washout and subsequent incubation for 20 hrs at 4 degC by LDH assay. The note with it: Homo sapiens, dose 25-100 µM. Format: functional, cell-based.
Series [9] has as its system HUVEC. The series is described as follows: Antiinflammatory activity in HUVEC assessed as inhibition of TNFalpha-stimulated VCAM1 expression at lower concentration measured after overnight incubation by Western blot analysis. Format: functional, cell-based. The note with it: Homo sapiens. The method in brief:
as §4

In series [10] the target is T1, Catechol O-methyltransferase. Nature of the series: Substrate activity at COMT (unknown origin) assessed as N-(4-Hydroxy-3-methoxyphenethyl)octanamide formation in presence of cofactor SAM at 180 mins by HPLC analysis. Format: ADME. To be noted: 3 h. The method in brief: as §1
A short description of series [11]: Drug distribution in Lewis rat liver assessed as standard uptake value at 4.8 to 13.2 MBq measured at 8 min by PET imaging analysis. The series is classed as ADME, tissue-based. To be noted: in vivo, dose 4.8-13.2 MBq.
Series [12] in a line: Metabolic stability of compound in rat plasma assessed as compound recovery rate measured after 120 mins by radio-HPLC analysis. Format: ADME, cell-free. To be noted: read-out: Drug recovery. In short, it runs like this:
(§5)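 18F tracer in PBS/3% EtOH (100 µL) shaken with rat plasma (200 µL) at 37 °C for 120 min. Samples at 30, 60, 120 min deproteinized with equal volume acetonitrile at 0 °C; supernatant analysed by radio-TLC and radio-HPLC for radiochemical purity and recovery.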

The nature of series [13]: Drug distribution in Lewis rat bladder at 4.8 to 13.2 MBq measured within 30 mins by PET imaging. To be noted: in vivo, 0.5 h, dose 4.8-13.2 MBq. Format: ADME, tissue-based, Urinary bladder.
The nature of series [14]: Drug distribution in Lewis rat bladder assessed as standard uptake value at 4.8 to 13.2 MBq measured after 120 mins. Format: ADME, tissue-based, Urinary bladder. To be noted: in vivo, 2 h, dose 4.8-13.2 MBq.
Series [15] in a line: Drug transport in HUVEC assessed as cell association incubated for 120 mins by HPLC analysis. The series is classed as ADME, tissue-based. To be noted: human, 2 h, in the assay text read “by gamma counting” for “by HPLC analysis”. The method in brief:
(§6)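 HUVEC incubated with ~450 kBq 18F tracer per well in 1 mL medium at 37 °C, normal atmosphere, for up to 120 min. Supernatant collected, cells washed 3× with PBS, lysed and scraped for gamma counting; associated activity expressed as % of applied dose. Lysate extracts analysed by radio-HPLC; three independent experiments, mean ± SD.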

Series [16] in a line: Drug distribution in Lewis rat bone assessed as standard uptake value at 4.8 to 13.2 MBq measured after 120 mins. The series is classed as ADME, tissue-based, Bone element. To be noted: in vivo, 2 h, dose 4.8-13.2 MBq.
The nature of series [17]: Drug accumulation in Lewis rat bone at 4.8 to 13.2 MBq measured after 60 mins by PET imaging analysis. Format: ADME, tissue-based, Bone element. To be noted: in vivo, 1 h, dose 4.8-13.2 MBq.
Series [18] can be described thus: Lipophilicity, log D of compound in n-octanol and phosphate buffered saline at pH 7.5 by shake flask method. Format: physicochemical. The method in brief:
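Shake-flask partition of the 18F tracer between n-octanol and PBS at pH 7.5, following OECD guideline; n = 3.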

Series [19] can be described thus: Drug uptake in human HUVEC lysate extracts assessed as retention time incubated for 120 mins by HPLC analysis. Format: ADME, subcellular. To be noted: 2 h. The method in brief: as §6
The nature of series [20]: Metabolic stability of compound in rat plasma assessed as radiochemical purity measured after 120 mins by radio-HPLC analysis. To be noted: read-out: Stabilty. Format: ADME, cell-free. The method in brief: as §5
A short description of series [21]: Drug distribution in Lewis rat kidney assessed as standard uptake value at 4.8 to 13.2 MBq observed between 5 to 10 mins by PET imaging analysis. The note with it: in vivo, dose lower 4.8 MBq, time lower 5 min, dose upper 13.2 MBq, time upper 10 min. The series is classed as ADME, tissue-based.

Transient receptor potential cation channel subfamily V member 1 (Rattus norvegicus), sequence (O35433 whole entry): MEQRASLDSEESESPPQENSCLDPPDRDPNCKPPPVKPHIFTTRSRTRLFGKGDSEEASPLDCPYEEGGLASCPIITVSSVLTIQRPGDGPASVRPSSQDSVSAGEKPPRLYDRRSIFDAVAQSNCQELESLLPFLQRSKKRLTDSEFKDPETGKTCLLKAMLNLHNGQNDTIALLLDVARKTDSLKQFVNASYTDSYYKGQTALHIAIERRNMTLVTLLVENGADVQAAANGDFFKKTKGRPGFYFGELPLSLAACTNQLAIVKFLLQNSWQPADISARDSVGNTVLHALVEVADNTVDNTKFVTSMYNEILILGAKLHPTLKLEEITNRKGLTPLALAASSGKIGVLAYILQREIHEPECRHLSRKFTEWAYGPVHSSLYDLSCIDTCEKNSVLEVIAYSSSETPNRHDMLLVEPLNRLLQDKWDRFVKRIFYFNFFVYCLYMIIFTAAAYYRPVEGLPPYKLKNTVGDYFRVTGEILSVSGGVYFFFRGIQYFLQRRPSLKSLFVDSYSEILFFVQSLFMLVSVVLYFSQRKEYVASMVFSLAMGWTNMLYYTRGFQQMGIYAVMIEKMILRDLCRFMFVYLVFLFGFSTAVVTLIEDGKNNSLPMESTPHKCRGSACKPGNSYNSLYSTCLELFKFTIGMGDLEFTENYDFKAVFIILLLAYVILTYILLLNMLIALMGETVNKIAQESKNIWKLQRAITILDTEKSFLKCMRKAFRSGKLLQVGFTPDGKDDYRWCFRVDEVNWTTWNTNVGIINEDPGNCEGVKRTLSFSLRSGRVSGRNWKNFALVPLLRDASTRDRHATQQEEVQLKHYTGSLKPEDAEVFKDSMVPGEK
Transient receptor potential cation channel subfamily V member 1, sequence (O35433 whole entry): as above

As a reminder, the EC50 is the concentration that produces a half-maximal response. `CCCCCCCC(=O)NCCc1cc(O)c(O)cc1F`: the Drug metabolism entry in series [1] is listed as “Metabolite_Detected”. The Activity entry in series [2] is “Dose-dependent effect”. In addition, the figures for the EC50 in series [3] and in series [6] were 45.9 µM and 32.6 µM, respectively. Also, the outcome (in [4]; in the series with HUVEC [7]; in the series with HUVEC [8]) was Active. The result (in [5]; in the series with HUVEC [9]) was inactive.
As for `CCCCCCCC(=O)NCCc1ccc(O)c(O)c1`, in series [2], the Activity entry is “Dose-dependent effect”. Besides, the EC50 turned out to be 7.1 µM in series [3] and 12.1 µM in [6]. Also, the outcome (in series [4]; in the series on HUVEC [7]; in the series with HUVEC [8]) was Active. Moreover, the Drug metabolism entry in [10] was “Metabolite_Detected”.
As usually defined, the logD is the decadic logarithm of the distribution of all forms, ionised or not, between an organic phase and buffer at a given pH. High values mean a more lipophilic compound, low ones a more hydrophilic compound. For `CCCCCCCC(=O)NCCc1cc(O)c(O)cc1[18F]`, the SUV in [11] was determined as 21 g/mL; in series [14], 38.5 g/mL; in series [16], 9.8 g/mL; in [21], 8 g/mL. Also, the remaining at 2 h is 77% in series [12] and not below 98% in series [20]. In addition, the Drug uptake entry in [13] and in series [17] was “Active” each time. Also, in series [15], the Drug transport is 0.14 %ID. In series [18], this compound displayed a logD of 3.35. The Retention_time in series [19] was 4.07 min.

(Values after ChEMBL document CHEMBL4715787, “Radiofluorinated N-Octanoyl Dopamine ([F]F-NOD) as a Tool To Study Tissue Distribution and Elimination of NOD in Vitro and in Vivo” (J Med Chem, 2016).)
